Measured values as given in ChEMBL document CHEMBL2062460, “Disubstituted thiourea derivatives and their activity on CNS: synthesis and biological evaluation” (Eur J Med Chem, 2012).
Values after ≈ are worked out from the molar mass of the structure shown. Active and inactive are the calls of the source. No cut-off for these calls is given here.

Key:
[1] = test system: Staphylococcus epidermidis; assay: Antibacterial activity against Staphylococcus epidermidis ATCC 12228 at 400 ug/disc after 18 hrs by disc diffusion method; assay type: functional; conditions: ATCC 12228, 18 h, read-out: DIZ
Summary of the method: (§1)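 Disc diffusion per CLSI on Mueller–Hinton II agar; 9 mm paper discs loaded from methanol or DMSO solutions to 400 µg per disc, dried; growth inhibition zone diameter read after 18 h at 35 °C.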

[2] = test system: Enterococcus hirae; assay: Antibacterial activity against Enterococcus hirae ATCC 10541 at 400 ug/disc after 18 hrs by disc diffusion method; assay type: functional; summary of the method: as §1
[3] = test system: Staphylococcus aureus; assay: Antibacterial activity against Staphylococcus aureus ATCC 25923 at 400 ug/disc after 18 hrs by disc diffusion method; assay type: functional; summary of the method: as §1
[4] = test system: Bacillus cereus; assay: Antibacterial activity against Bacillus cereus ATCC 11778 at 400 ug/disc after 18 hrs by disc diffusion method; assay type: functional; conditions: ATCC 11778, 18 h, read-out: DIZ; summary of the method: as §1
[5] = test system: Micrococcus luteus; assay: Antibacterial activity against Micrococcus luteus ATCC 10240 at 400 ug/disc after 18 hrs by disc diffusion method; assay type: functional; conditions: ATCC 10240, 18 h, read-out: DIZ; summary of the method: as §1
[6] = test system: Escherichia coli; assay: Antibacterial activity against Escherichia coli ATCC 10538 at 400 ug/disc after 18 hrs by disc diffusion method; assay type: functional, organism-based; summary of the method: as §1
[7] = test system: Pseudomonas aeruginosa; assay: Antibacterial activity against Pseudomonas aeruginosa ATCC 15442 at 400 ug/disc after 18 hrs by disc diffusion method; assay type: functional, organism-based; summary of the method: as §1
[8] = test system: Pseudomonas aeruginosa; assay: Antibacterial activity against Pseudomonas aeruginosa NCTC 6749 at 400 ug/disc after 18 hrs by disc diffusion method; assay type: functional, organism-based; summary of the method: as §1
[9] = test system: Bordetella bronchiseptica; assay: Antibacterial activity against Bordetella bronchiseptica ATCC 4617 at 400 ug/disc after 18 hrs by disc diffusion method; assay type: functional, organism-based; summary of the method: as §1
[10] = test system: Candida albicans; assay: Antifungal activity against Candida albicans ATCC 90028 at 400 ug/disc after 18 hrs by disc diffusion method; assay type: functional, organism-based
Summary of the method: (§2)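 Yeasts tested by disc diffusion (CLSI) on RPMI agar with 2% glucose; 9 mm paper discs bearing 400 µg compound from methanol or DMSO solution; inhibition zone diameter read after 18 h at 35 °C.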

[11] = test system: Candida parapsilosis; assay: Antifungal activity against Candida parapsilosis ATCC 22019 at 400 ug/disc after 18 hrs by disc diffusion method; assay type: functional, organism-based; summary of the method: as §2
[12] = test system: Staphylococcus aureus; assay: Antibacterial activity against Staphylococcus aureus NCTC 4163 after 18 hrs by twofold serial agar dilution technique; assay type: functional; conditions: NCTC 4163, 18 h
Summary of the method: (§3)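 Twofold serial agar dilution on Mueller–Hinton II agar, following CLSI guidelines. Compounds were dissolved in methanol or DMSO and tested at final agar concentrations of 3.125–400 µg/mL. Final inoculum was 10^4 CFU/mL.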

[13] = test system: Staphylococcus aureus; assay: Antibacterial activity against Staphylococcus aureus ATCC 25923 after 18 hrs by twofold serial agar dilution technique; assay type: functional; conditions: ATCC 25923, 18 h; summary of the method: as §3
[14] = test system: Bacillus cereus; assay: Antibacterial activity against Bacillus cereus ATCC 11778 after 18 hrs by twofold serial agar dilution technique; assay type: functional; conditions: ATCC 11778, 18 h
[15] = test system: Enterococcus hirae; assay: Antibacterial activity against Enterococcus hirae ATCC 10541 after 18 hrs by twofold serial agar dilution technique; assay type: functional; conditions: ATCC 10541, 18 h
[16] = test system: Micrococcus luteus; assay: Antibacterial activity against Micrococcus luteus ATCC 9341 after 18 hrs by twofold serial agar dilution technique; assay type: functional; conditions: ATCC 9341, 18 h
[17] = test system: Micrococcus luteus; assay: Antibacterial activity against Micrococcus luteus ATCC 10240 after 18 hrs by twofold serial agar dilution technique; assay type: functional; conditions: ATCC 10240, 18 h
[18] = test system: Staphylococcus aureus; assay: Antibacterial activity against methicillin-susceptible Staphylococcus aureus clinical isolate 256/08 after 18 hrs by twofold serial agar dilution technique; assay type: functional; conditions: clinical isolate 256/08, 18 h
Summary of the method: (§4)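 Clinical isolates came from patients in Warsaw Medical University Hospitals and were classed as methicillin-susceptible or -resistant. MIC was determined by twofold serial agar dilution on Mueller–Hinton II agar (CLSI), 3.125–400 µg/mL in agar, with compounds in methanol or DMSO. Inoculum was 10^4 CFU/mL and plates were read after 18 h at 35 °C.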

[19] = test system: Staphylococcus aureus; assay: Antibacterial activity against methicillin-susceptible Staphylococcus aureus clinical isolate 338/08 after 18 hrs by twofold serial agar dilution technique; assay type: functional; conditions: clinical isolate 338/08, 18 h; summary of the method: as §4
[20] = test system: Staphylococcus aureus; assay: Antibacterial activity against methicillin-susceptible Staphylococcus aureus clinical isolate 367/09 after 18 hrs by twofold serial agar dilution technique; assay type: functional; conditions: clinical isolate 367/09, 18 h; summary of the method: as §4
[21] = test system: Staphylococcus aureus; assay: Antibacterial activity against methicillin-susceptible Staphylococcus aureus clinical isolate 369/09 after 18 hrs by twofold serial agar dilution technique; assay type: functional; conditions: clinical isolate 369/09, 18 h; summary of the method: as §4
[22] = test system: Staphylococcus aureus; assay: Antibacterial activity against methicillin-susceptible Staphylococcus aureus clinical isolate 372/09 after 18 hrs by twofold serial agar dilution technique; assay type: functional; conditions: clinical isolate 372/09, 18 h; summary of the method: as §4
[23] = test system: Staphylococcus aureus; assay: Antibacterial activity against methicillin-resistant Staphylococcus aureus clinical isolate 275/08 after 18 hrs by twofold serial agar dilution technique; assay type: functional; conditions: clinical isolate 275/08, 18 h; summary of the method: as §4
[24] = test system: Staphylococcus aureus; assay: Antibacterial activity against methicillin-resistant Staphylococcus aureus clinical isolate 277/08 after 18 hrs by twofold serial agar dilution technique; assay type: functional; conditions: clinical isolate 277/08, 18 h; summary of the method: as §4
[25] = test system: Staphylococcus aureus; assay: Antibacterial activity against methicillin-resistant Staphylococcus aureus clinical isolate 306/08 after 18 hrs by twofold serial agar dilution technique; assay type: functional; conditions: clinical isolate 306/08, 18 h; summary of the method: as §4
[26] = test system: Staphylococcus aureus; assay: Antibacterial activity against methicillin-resistant Staphylococcus aureus clinical isolate 307/08 after 18 hrs by twofold serial agar dilution technique; assay type: functional; conditions: clinical isolate 307/08, 18 h; summary of the method: as §4
[27] = test system: Staphylococcus aureus; assay: Antibacterial activity against methicillin-resistant Staphylococcus aureus clinical isolate 309/08 after 18 hrs by twofold serial agar dilution technique; assay type: functional; conditions: clinical isolate 309/08, 18 h; summary of the method: as §4
[28] = test system: Staphylococcus aureus; assay: Antibacterial activity against methicillin-resistant Staphylococcus aureus clinical isolate 357/09 after 18 hrs by twofold serial agar dilution technique; assay type: functional; conditions: clinical isolate 357/09, 18 h; summary of the method: as §4
[29] = test system: Staphylococcus aureus; assay: Antibacterial activity against methicillin-resistant Staphylococcus aureus clinical isolate 376/09 after 18 hrs by twofold serial agar dilution technique; assay type: functional; conditions: clinical isolate 376/09, 18 h; summary of the method: as §4
[30] = test system: Staphylococcus epidermidis; assay: Antibacterial activity against methicillin-resistant Staphylococcus epidermidis clinical isolate 315/08 after 18 hrs by twofold serial agar dilution technique; assay type: functional; conditions: clinical isolate 315/08, 18 h; summary of the method: as §4
[31] = test system: Staphylococcus epidermidis; assay: Antibacterial activity against methicillin-resistant Staphylococcus epidermidis clinical isolate 317/08 after 18 hrs by twofold serial agar dilution technique; assay type: functional; conditions: clinical isolate 317/08, 18 h; summary of the method: as §4
[32] = test system: Staphylococcus epidermidis; assay: Antibacterial activity against methicillin-resistant Staphylococcus epidermidis clinical isolate 318/08 after 18 hrs by twofold serial agar dilution technique; assay type: functional; conditions: clinical isolate 318/08, 18 h; summary of the method: as §4
[33] = test system: Staphylococcus epidermidis; assay: Antibacterial activity against methicillin-resistant Staphylococcus epidermidis clinical isolate 340/09 after 18 hrs by twofold serial agar dilution technique; assay type: functional; conditions: clinical isolate 340/09, 18 h; summary of the method: as §4
[34] = test system: Staphylococcus epidermidis; assay: Antibacterial activity against methicillin-resistant Staphylococcus epidermidis clinical isolate 341/09 after 18 hrs by twofold serial agar dilution technique; assay type: functional; conditions: clinical isolate 341/09, 18 h; summary of the method: as §4
[35] = test system: Staphylococcus epidermidis; assay: Antibacterial activity against methicillin-resistant Staphylococcus epidermidis clinical isolate 377/09 after 18 hrs by twofold serial agar dilution technique; assay type: functional; conditions: clinical isolate 377/09, 18 h; summary of the method: as §4
[36] = test system: Human immunodeficiency virus 1; assay: Antiviral activity against HIV1 infected in human MT4 cells assessed as virus-induced cytopathogenicity after 4 days by MTT assay; assay type: functional, organism-based; conditions: Human immunodeficiency virus 1, MT4, 96 h

S=C(Nc1ccccc1)Nc1nc[nH]n1
zone of inhibition at 400 µg/disc [1]: 12 mm
diameter of the inhibition zone (DIZ) [2]: inactive
diameter of the inhibition zone (DIZ) [3]: inactive
zone of inhibition at 400 µg/disc [4]: 12 mm
zone of inhibition at 400 µg/disc [5]: 12 mm
diameter of the inhibition zone (DIZ) [6]: inactive
diameter of the inhibition zone (DIZ) [7]: inactive
diameter of the inhibition zone (DIZ) [8]: inactive
diameter of the inhibition zone (DIZ) [9]: inactive
diameter of the inhibition zone (DIZ) [10]: inactive
diameter of the inhibition zone (DIZ) [11]: inactive
MIC [12]: 100 µg/mL (≈ 456 µM)
MIC [13]: 100 µg/mL (≈ 456 µM)
MIC [14]: 100 µg/mL (≈ 456 µM)
MIC [15]: 200 µg/mL (≈ 912 µM)
MIC [16]: 50 µg/mL (≈ 228 µM)
MIC [17]: 50 µg/mL (≈ 228 µM)
MIC [18]: 50 µg/mL (≈ 228 µM)
MIC [19]: 50 µg/mL (≈ 228 µM)
MIC [20]: 50 µg/mL (≈ 228 µM)
MIC [21]: 50 µg/mL (≈ 228 µM)
MIC [22]: 50 µg/mL (≈ 228 µM)
MIC [23]: 100 µg/mL (≈ 456 µM)
MIC [24]: 50 µg/mL (≈ 228 µM)
MIC [25]: 50 µg/mL (≈ 228 µM)
MIC [26]: 50 µg/mL (≈ 228 µM)
MIC [27]: 50 µg/mL (≈ 228 µM)
MIC [28]: 50 µg/mL (≈ 228 µM)
MIC [29]: 50 µg/mL (≈ 228 µM)
MIC [30]: 100 µg/mL (≈ 456 µM)
MIC [31]: 100 µg/mL (≈ 456 µM)
MIC [32]: 50 µg/mL (≈ 228 µM)
MIC [33]: 50 µg/mL (≈ 228 µM)
MIC [34]: 100 µg/mL (≈ 456 µM)
MIC [35]: 50 µg/mL (≈ 228 µM)
EC50 [36]: > 100 µM
